Assay outcomes: PubChem, several laboratories
This is a sample that favours compounds with a hit; in the whole collection about 2% have one here.
TWEAK Fn14 block = TWEAK-Fn14 signaling inhibition; TWEAK-stimulated Fn14 reporter cells, luciferase luminescence, 8 h; inhibition, % at 10 µM; actives 2% (n = 360,000); in the data active = inhibition above about 50%
LGR2 antag = Drosophila LGR2 receptor signaling inhibition | HEK293 LGR2, CRE-luciferase, bursicon-stimulated, 4 h | inhibition, % at 9.99 µM | actives 0.35% (n = 380,000) | AID 720647;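 active = drop in luminescence signal, shown as inhibition above about 50% in the replicate tests, limit read from the data, passing the limit was not always enough; inconclusive = probably only some replicates passing the limit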;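 note: agonist challenge used bursicon conditioned medium at about half maximal strength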
CaV13 ICDI inh = Primary screen for inhibitors of IQ motif and Ca2+-dependent inactivation inhibitor domain binding in CACNA1D, Förster resonance energy transfer in living cells, … | actives 0.098% (n = 340,000) | inhibition, % at 12.3 µM | HEK cells, CFP/YFP FRET ICDI-IQ, plate reader, 10 min; percent FRET-ratio fall versus neutral wells;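 active = mean replicate inhibition of at least 30% and at least 1% of replicates passing that level; inconclusive = only one of the two criteria is met; inactive = neither criterion is met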;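 note: 0% = median of the neutral control wells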
Xi reactivation = activators of X-chromosome reactivation in mouse fibroblasts. XiGFP mouse fibroblasts, % GFP-positive cells imaging, 3 d; cells co-treated with 5-aza-dC sensitizer; scaled so ellipticine positive control = 100%. AID 743238. actives 0.055% (n = 360,000). activation, % at 7.58 µM;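 active = mean normalized replicate activation at least 10% and every replicate at or above 10%; inconclusive = only one of the two criteria met; inactive = mean below 10% and not all replicates reach 10%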;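 note: 0% = median of on-plate neutral control wells and 100% = ellipticine 6 µM median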
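System: 68-5-11 XiGFP fibroblast line; Timing: 3 days compound exposure; Compound dosing: one concentration, pinned; Benchmarks: positive control ellipticine, 6 µM final; Buffer or medium: DMEM containing 5-aza-dC.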
TROY signal inh = blocks TROY-dependent signaling in reporter cells | Q293 LMP1-TROYcd NF-kB luciferase reporter, 4 h | inhibition, % at 10 µM | actives 0.98% (n = 360,000);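 active = compounds whose plate-normalised and pattern-corrected inhibition of the luciferase reporter signal at the single screening dose is 50% or more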
* marks the source's active call; other numbers are inactive results; ? = inconclusive; · = not tested or not shown; + = active, no number.

SMILES	TWEAK Fn14 block	LGR2 antag	CaV13 ICDI inh	Xi reactivation	TROY signal inh
Nc1ccc(O)cc1C(=O)OCC(=O)c1ccc(C2CCCCC2)cc1	102.2*	-14.5	-4.5	2.2	25.3
Cc1cccc2sc(NNC(=O)c3cc(-c4cccs4)nc4ccccc34)nc12	87.8*	·	-7.4	5.1	47.5
COc1ccc2nc(NC(=O)C3CCCN(S(=O)(=O)c4cccs4)C3)sc2c1 (configuration not stated)	16.6	·	-1.1	·	21.5
O=C(CSC1CC(=O)N(CC(c2ccccc2)c2ccccc2)C1=O)Nc1ccc(Cl)cc1 (configuration not stated)	32.4	·	-5.0	·	51.2*
CC1CCCCN1S(=O)(=O)c1ccc(C(=O)Nc2ccccc2-c2nc3ccccc3[nH]2)cc1 (configuration not stated)	53.0*	9.6	-5.4	0.0	25.6
Cc1cccnc1CCNC(=O)c1ccc(OC2CCN(Cc3ccccn3)CC2)cc1	55.4*	-20.4	-2.4	0.1	50.0
COc1cc(-c2cc(=O)c3ccc(O)cc3o2)cc(OC)c1OC	-14.8	9.2	·	·	-6.0
O=C1N[C@@H](c2ccccc2)COC(=O)[C@@H](Cc2ccc(F)cc2)CC/C=C/C[C@H]1CC(=O)N(CCO)Cc1ccccc1	42.0	8.2	-19.3	0.1	19.7
COC(=O)/C=C1\S/C(=N\N=C\CC(=O)OC)NC1=O	-3.0	·	-19.2	0.0	16.4
CCCNC(=O)N1C[C@@H](C)[C@@H](OC)CN(C)C(=O)c2cc(NC(=O)C3CCC3)ccc2OC[C@@H]1C	·	7.5	·	0.2	·
O=C1NC(=S)S/C1=C\C=C\c1ccc([N+](=O)[O-])o1	50.1*	19.6	-6.1	?	-27.1
O=C(Cc1ccccn1)N1CC(=O)N2[C@@H](CO)[C@H](c3ccc(C#CC4CCCC4)cc3)[C@@H]2C1	·	-3.5	·	0.0	·
O=C(Nc1nc2ccccc2[nH]1)c1cccc(Cl)c1	25.7	-9.4	-4.6	-0.1	-51.7
COc1ccc(-n2nnnc2S(=O)(=O)Cc2ccc(C(=O)O)cc2)cc1	-7.4	·	-3.5	·	19.6
COc1ccc(CN(C)C[C@H]2Oc3ccc(NS(=O)(=O)c4c(C)noc4C)cc3C(=O)N([C@H](C)CO)C[C@@H]2C)cc1	·	14.2	·	0.0	·
Cc1c(C(=O)N2CCN(Cc3ccc4c(c3)OCO4)CC2)sc2ncnc(N3CCN(c4ccccc4)CC3)c12	87.4*	35.7	-6.9	0.1	53.2*
CCOc1cccc(C(=O)Nc2cccc(C(C)=O)c2)c1	-10.8	-19.8	-2.4	0.4	-29.4
O=C(NCC[C@@H]1CC[C@@H](NC(=O)C2CCCCC2)[C@H](CO)O1)Nc1ccc(Cl)cc1	·	-26.0	·	-0.3	·
COc1ccc(-n2nnnc2S(=O)(=O)CC(=O)N2CCCCC2)cc1	96.5*	98.9*	-6.9	0.0	57.0*
CCCCCCCCCc1nc2sc3c(c2c(=O)n1NC(=O)c1ccccc1[N+](=O)[O-])CC(C)(C)OC3	49.1	3.1	-5.4	0.0	58.2*
COc1ccc(C(=O)Nn2c(SCc3ccc([N+](=O)[O-])cc3)nc3ccccc3c2=O)cc1	72.6*	·	·	·	76.1*
O=C(COc1cccc(NC(=O)c2cccc([N+](=O)[O-])c2)c1)c1ccc(F)cc1	41.6	·	·	·	46.3
CC(=NCc1ccco1)c1c(C)[nH]n(-c2nc3ccccc3s2)c1=O	90.5*	·	·	·	83.9*
CCOc1ccc(C(c2c(NC(=O)c3ccccc3)sc(C)c2C)N2CCN(C)CC2)cc1 (configuration not stated)	16.8	·	-3.2	-0.3	-11.1
O=C(Nc1nc2ccccc2[nH]1)c1ccc(Cl)cc1	69.5*	57.4*	-3.0	-0.1	27.8
SMILES	TWEAK Fn14 block	LGR2 antag	CaV13 ICDI inh	Xi reactivation	TROY signal inh
Cc1ccc(NS(=O)(=O)c2ccc(Cl)c(NC(=S)NC(=O)C3CCCCC3)c2)cc1Cl	65.2*	2.6	-1.1	0.1	36.5
c1ccc(COc2cccc(-c3cc4nc(NCCCn5ccnc5)ccn4n3)c2)cc1	12.2	80.4*	-4.9	0.1	37.7
CC(C)(C)OC(=O)NCc1ccc(NC(=O)c2nc[nH]c2C(=O)NCCCNC(=O)c2[nH]cnc2C(=O)Nc2ccc(CNC(=O)OC(C)(C)C)cc2)cc1	73.4*	·	·	·	18.6
Cc1ccc2nc(NC(=O)c3ccccn3)sc2c1	98.1*	102.6*	-17.4	2.2	86.1*
CCOCCCNC(=S)N1CCCN(c2nc3cc(C)c(C)cc3cc2C#N)CC1	6.0	-26.0	93.6*	0.4	-28.0
C[C@@H]1CN([C@H](C)CO)C(=O)c2ccccc2-c2ccccc2CO[C@@H]1CN(C)S(=O)(=O)c1ccc(F)cc1	·	-14.7	·	0.0	·
CCCC#Cc1ccc([C@H]2[C@@H](CO)N3CCCCN(C(=O)NC4CCCC4)C[C@H]23)cc1	·	20.3	·	0.1	·
Cc1noc(C)c1NC(=O)Nc1ccc2c(c1)CC(=O)N([C@@H](C)CO)C[C@@H](C)[C@@H](CN(C)Cc1ccc(Oc3ccccc3)cc1)O2	·	9.1	·	0.1	·
CCC(=NCc1ccco1)c1c(C(F)(F)F)[nH]n(-c2nc3ccccc3s2)c1=O	87.0*	·	-4.3	·	-28.7
COc1ccc(C(C)NCCC(c2ccc(OC(C)C)cc2)c2ccccc2OC)cc1 (configuration not stated)	-1.8	98.7*	-18.9	0.2	-14.7
C[C@@H]1CN([C@H](C)CO)C(=O)Cc2cc(NC(=O)CCCCCC(=O)Nc3ccccc3N)ccc2O[C@H]1CN(C)CC1CCCCC1	·	-0.1	·	-0.9	·
CCn1c(SCC(=O)Nc2ccccc2OC)nc2ccccc2c1=O	12.3	·	-5.0	·	-0.3
C[C@@H]1CN([C@@H](C)CO)C(=O)c2cc(NC(=O)Nc3ccc(C(F)(F)F)cc3)ccc2O[C@@H](C)CCCCO[C@H]1CN(C)C(=O)Nc1ccccc1	·	-4.9	·	0.1	·
CC1=CN2C(=N)/C(=C/c3ccc(C)o3)C(=O)N=C2S1	65.8*	37.3	-4.4	-0.1	15.5
COc1cccc(NC(=O)N[C@@H]2C=C[C@@H](CC(=O)NCc3ccncn3)O[C@@H]2CO)c1	·	-9.8	·	0.1	·
Cc1ccc(NC(=O)C2=C(c3ccccc3)S(=O)(=O)CCS2(=O)=O)cc1	87.7*	37.6	5.3	0.4	73.5*
Cc1nc2nc(-c3ccc(F)cc3)cn2nc1C	14.6	-5.4	-21.5	-0.1	-35.5
CCc1cc2c(COC(=O)c3cccc(S(C)(=O)=O)c3)cc(=O)oc2cc1O	55.6*	1.1	-7.2	-0.1	32.9
Cc1ccc(-c2nnc(-c3ccccc3)c(-c3ccccc3)n2)cc1	-3.8	7.4	-11.0	0.1	-17.6
O=C(c1ccncc1)N1CC(=O)N2[C@H](CO)[C@H](c3ccc(/C=C/c4ccccc4)cc3)[C@@H]2C1	·	26.2	·	0.1	·
COc1cc(-c2ccc3oc(-c4ccsc4)cc(=O)c3c2)cc(OC)c1OC	24.5	64.1*	-10.2	0.0	19.8
Cc1ccc(NC(=O)COc2ccc(N(C)C(=O)C(C)(C)C)cc2)cc1S(=O)(=O)N1CCCCC1	69.0*	17.9	-12.1	0.0	39.0
FC(F)Sc1ccc(NC(=S)NC(c2ccccc2)c2ccccc2)cc1	54.0*	44.1	-4.4	0.0	52.1*
CCN(CC)CC(C)(C)C(=O)/C=C/c1ccc(/C=C/C(=O)C(C)(C)CN(CC)CC)cc1	102.5*	102.8*	-7.5	1.2	44.4
Cc1ccccc1NC(=O)N1CCC(C(=O)c2ccc(F)cc2)CC1	-0.1	-13.1	10.3	0.3	-9.9
COc1ccc2nc(NC(=O)C3CCN(S(=O)(=O)c4cccs4)CC3)sc2c1	55.0*	·	-6.7	·	54.3*
